TNAP inh noacc = TNAP (human) inhibition, acceptor-free conditions | P05186 | purified TNAP, CDP-star luminescence, 30 min | inhibition, % at 20 µM | hit rate 0.26% among 200,000 | AID 1012;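 active means tissue-nonspecific alkaline phosphatase inhibition above about 50% at 20 µM in the single-dose screen, limit read from the data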
Target sequence (P05186 whole entry, looked up): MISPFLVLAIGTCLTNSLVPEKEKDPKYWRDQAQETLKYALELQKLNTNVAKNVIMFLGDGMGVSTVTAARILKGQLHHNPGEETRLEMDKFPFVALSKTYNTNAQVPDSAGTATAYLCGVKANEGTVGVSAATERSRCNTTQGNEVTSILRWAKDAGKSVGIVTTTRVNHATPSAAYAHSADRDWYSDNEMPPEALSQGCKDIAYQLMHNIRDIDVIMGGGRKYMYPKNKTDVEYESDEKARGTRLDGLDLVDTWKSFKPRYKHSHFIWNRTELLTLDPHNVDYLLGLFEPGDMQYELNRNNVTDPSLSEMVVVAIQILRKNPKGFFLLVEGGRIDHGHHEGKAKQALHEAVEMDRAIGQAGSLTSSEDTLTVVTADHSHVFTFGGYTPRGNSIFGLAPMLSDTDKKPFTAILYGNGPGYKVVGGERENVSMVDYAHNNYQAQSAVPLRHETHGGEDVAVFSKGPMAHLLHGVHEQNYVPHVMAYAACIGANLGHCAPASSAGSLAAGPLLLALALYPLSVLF
TNAP inh hiacc = TNAP (human) inhibition, high acceptor. AID 1135. P05186. hit rate 0.03% among 200,000. inhibition, % at 20 µM. purified TNAP, CDP-star luminescence, 1 M DEA;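 active means over 50% inhibition of tissue-nonspecific alkaline phosphatase at 20 µM in the single-dose screen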
TNAP act hi DEA = TNAP (human) activation, high acceptor; P05186; purified TNAP, CDP-star luminescence, 1 M DEA, 30 min; hits give high values; 0 = EDTA background, 1 = DMSO-only activity; activation factor at 20 µM; 200,000 tested, under 10 active; AID 1136;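 active means activation factor at least 2 at 20 µM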
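system = human TNAP | amount = enzyme diluted 1/800 final | reagent = 100 µM CDP-star substrate | signal = luminescent substrate turnover signal | dosing = one dose, 20 µM | benchmarks = EDTA negative control, DMSO positive control | measure = activation factor | timing = 30 min reaction, room temperature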
sdo1 growth = compounds rescuing growth of sdo1-depleted yeast, bone marrow failure model | S. cerevisiae sdo1-depleted JHY4D growth rescue, OD600 30 h; hits give high values; pdr5 snq2 efflux-pump mutant strain | z-score at 10 µM | hit rate 0.21% among 140,000 | AID 817;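 active means z-score above 3 at both the 24 hr and the 30 hr optical density reads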
zVAD death inh = blocks zVAD induced death of L929 cells | hit rate 0.38% among 220,000 | AID 1377 | L929 zVAD necroptosis rescue, ATP luminescence, 24 h; with zVAD 60 µM | viability rescue, % at 10 µM;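 active means activation, scaled between plate controls, above about 75%, limit read from the data; inactive means activation under that limit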
TNF death inh = blocks TNF-alpha induced death of Jurkat FADD-/- cells; Jurkat FADD-/- TNF necroptosis rescue, ATP luminescence, 24 h; 0 = TNF only, 100 = no-TNF cells; activation (protection from cell death), % at 10 µM; hit rate 0.068% among 220,000; AID 463075;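 active means activation, meaning protection from cell death, of at least 50% relative to plate controls; inactive means activation below 50%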;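 further: necroptosis triggered by 40 ng/mL TNF-alpha added together with compound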
sdo1 rescue conf = confirmation of growth rescue in SDO1-depleted yeast, bone marrow failure. shares compounds with sdo1 growth. S. cerevisiae JHY4D (SDO1-depleted) growth rescue, OD600, 30 h; hits give high values; efflux-deficient strain, SNQ2 and PDR5 mutated. OD recovery (no concentration beside the values). hit rate 44% among 440. AID 949;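 active means yeast growth recovered at 30 hours, either rising with dose fitted slope above 0.001 or with average optical density gain above 0.07, some results past the limit were not filed as active; inactive means growth falling with dose or no effect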
Hits are given with their value; - = inactive; . = not tested or not shown; ! = not active in a repeat. In the library only some 0.81% were active in any assay of this set; here they are far more common.

SMILES	TNAP inh noacc	TNAP inh hiacc	TNAP act hi DEA	sdo1 growth	zVAD death inh	TNF death inh	sdo1 rescue conf
COc1ccc(-c2oc3ncnc(NCCN4CCOCC4)c3c2-c2ccc(OC)cc2)cc1	-	-	-	-	-	-	.
O=C(CCCSc1nc2ccccc2c(=O)[nH]1)c1ccc(F)cc1	-	-	-	.	-	-	.
O=C(CSc1nnc(CNc2cccc(Cl)c2)o1)OC1CCCCC1	-	-	-	11.6	-	-	0.09
COc1cc(OC)cc(-c2nnc(SCC(=O)N3CCOCC3)o2)c1	-	-	-	3.66	-	-	0.0719
CSc1nc(-c2ccc(Cl)cc2)nn1S(=O)(=O)c1ccc(Cl)cc1	-	-	-	-	-	-	.
COC(=O)CCNC(=O)Cn1cnc2sc3c(c2c1=O)CCCC3	-	-	-	.	-	-	.
CC(=O)c1cnn(-c2cc(Oc3cccc(C)c3)ncn2)c1C	-	-	-	6.88	-	-	-
COc1ccc(CCN2C(=O)c3cccc4c(C(=O)N5CCCCC5)ccc(c34)C2=O)cc1OC	-	-	-	-	-	-	-
COc1ccc(C(O)c2nc3ccccc3s2)cc1 (stereo unspecified)	-	-	-	10.2	-	-	-
Cn1c(=O)c2c(ncn2CC(=O)N2CCN(c3cccc(Cl)c3)CC2)n(C)c1=O	-	-	-	14.3	-	-	-
Cc1c(C#N)c2ncn(CCCN(C)C)c(=O)c2n1-c1ccccc1	-	-	-	3.58	-	-	0.102
CCOc1ccc(NC(=O)c2ccncc2)cc1	-	-	-	4.08	-	-	-
CCN(CC)S(=O)(=O)c1ccc(Cc2ncc(C(F)(F)F)cc2Cl)s1	-	-	-	12.1	-	-	0.0764
COC(=O)C1(C(=O)OC)NOC2C(=O)N(c3ccccc3)C(=O)C21 (stereo unspecified)	-	-	-	7.77	-	-	0.0924
O=C(Cc1c(Cl)cccc1Cl)NC1=NCCS1	-	-	-	.	-	-	.
NS(=O)(=O)c1ccc(Cc2ncc(C(F)(F)F)cc2Cl)s1	-	-	-	-	-	-	.
CCN(C(=O)CSc1nnc(-c2cccs2)n1CC)C1CCS(=O)(=O)C1 (stereo unspecified)	.	.	.	.	-	-	.
Cc1ccc(C2/C(=C(\O)c3ccc4c(c3)OCCO4)C(=O)C(=O)N2CCCN(C)C)o1 (stereo unspecified)	-	-	-	6.86	-	-	0.0972
COC(=O)Cc1c(C(=O)OC)nnn1-c1cccc(C(F)(F)F)c1	-	-	-	.	-	-	.
Nn1c(SCc2ccccn2)nncc1=O	-	-	-	.	-	-	.
CCOc1ccc(C(=O)NC(=S)NCc2cccnc2)cc1	-	-	-	-	-	-	0.105
COc1ccc(C(=O)NNC(=O)Cc2ccc(Cl)cc2)cc1	-	-	-	.	-	-	.
CCOc1cc(C(=O)NCc2ccc(-c3nc4ccccc4o3)cc2)cc(OCC)c1OCC	-	-	-	-	-	-	-
Cc1ccc(C)n1CCN1CCN(C(=O)c2ccco2)CC1	-	-	-	3.01!	-	-	-
N/C(=N\OC(=O)Cc1cccs1)c1ccc(Br)cc1	-	-	-	-	-	-	.
SMILES	TNAP inh noacc	TNAP inh hiacc	TNAP act hi DEA	sdo1 growth	zVAD death inh	TNF death inh	sdo1 rescue conf
Cc1[nH][nH]c(=O)c1C(c1ccc(N(C)C)c(Br)c1)c1c(C)[nH][nH]c1=O	.	.	.	.	-	-	.
COc1ccc(C[C@H]2CN3C(=NC[C@H]3C)N2CCNC(=O)c2ccc(C)c(Br)c2)cc1	-	-	-	.	-	-	.
Cc1cc(S(=O)(=O)NCC(C)C)ccc1OCC(=O)NCC1CCCO1 (stereo unspecified)	-	-	-	7.79	-	-	-
c1ccc(OCCN2CCN(Cc3nc(-c4ccc5c(c4)OCO5)no3)CC2)cc1	-	-	-	.	-	-	.
CCOc1cc(C(=O)N2CCCC2)cc(OCC)c1OCC	-	-	-	-	.	-	-
CC(OC(=O)c1c2c(nc3ccccc13)/C(=C\c1ccc3c(c1)OCO3)CCC2)C(=O)Nc1ccc(S(N)(=O)=O)cc1 (stereo unspecified)	-	-	-	-	-	-	0.0846
COc1cc(Cc2ccc(N)c(OC)c2)ccc1N	-	-	-	-	.	-	.
C=CCNC(=S)NNC(=O)c1ccc(OCC(C)C)cc1	-	-	-	6.21	-	-	0.094
COc1ccc(/C=C/C(O)=C(\C#N)c2nnc(N3CCOCC3)n2-c2ccccc2)cc1OC	-	-	-	.	-	-	.
CC1CC(=O)Nc2ccccc2N1S(=O)(=O)c1ccc(F)cc1F (stereo unspecified)	.	.	.	.	-	-	.
COc1cccc(NC(=O)Nc2ccc3c(c2)nnn3C)c1	-	-	-	-	-	-	0.0788
CNC(=S)N(Cc1ccc(OC)cc1)Cc1cc2ccc(C)cc2[nH]c1=O	-	-	-	.	-	-	.
COC(=O)c1ccc2c(c1)C(=O)/C(=C/c1ccc(O)cc1)O2	-	55.0	-	3.49	-	-	-
CC(C)NC(=O)NC(=O)CSc1nnc(COc2ccccc2Cl)o1	-	-	-	-	-	-	.
CCCOc1ccc(/C=N/Nc2ccccn2)cc1OC	-	-	-	.	-	-	.
COc1ccc(/C=C/C(=O)c2ccc[nH]2)c(OC)c1OC	-	-	-	-	-	-	.
CSCC[C@H](NC(=O)OC(C)(C)C)c1nnc(SCC(N)=O)o1	-	-	-	9.56	-	-	0.0458
CCOC(=O)C1=C(C)NC(=O)C1CC(=O)O (stereo unspecified)	-	-	-	-	-	-	.
N#CC(C#N)=C1C=CC=CN1/C(=C\c1ccco1)C(=O)c1ccc(Cl)cc1	-	-	-	-	-	-	.
CCN(CC)S(=O)(=O)c1ccc(-c2nnc(SCC(=O)Nc3nc(C)cs3)o2)cc1	-	-	-	-	-	-	-
COC(C[C@H]1O[C@H]1[C@@H](O)[C@H](C)OCc1ccccc1)OC	.	.	.	.	-	-	.
O=C(Nc1ccc(S(=O)(=O)NCc2cccnc2)cc1)c1ccco1	-	-	-	-	-	-	-
Cc1ccc(NC(=S)NCc2ccc(S(N)(=O)=O)cc2)cc1Cl	-	-	-	.	-	-	.
CC1CCN(c2ccc(C(=O)NCc3ccco3)cc2[N+](=O)[O-])CC1	-	-	-	10.6	-	-	0.0952
O=C(NCc1cccs1)c1nc2ncccn2n1	-	-	-	3.01	-	-	-
O=C(COC(=O)c1cccc2ccccc12)NCCCc1ccccc1	-	-	-	11	-	-	-
CCOC(=O)c1c(NC(=O)CSc2nncs2)sc(C)c1C	-	-	-	-	-	-	-
